Assay results published in ChEMBL document CHEMBL2016448, “Discovery of new piperidine amide triazolobenzodiazepinones as intestinal-selective CCK1 receptor agonists” (Bioorg Med Chem Lett, 2012).

How the values were obtained:
[1] = target: T1, Cholecystokinin receptor type A (Homo sapiens) (UniProt P32238); assay: Agonist activity at human CCK1 receptor assessed as increase in CCK8-induced calcium release incubated in dark for 30 mins followed by light incubation for 30 mins measured by FLIPR assay relative to CCK8; assay type: functional
T1 sequence (whole entry): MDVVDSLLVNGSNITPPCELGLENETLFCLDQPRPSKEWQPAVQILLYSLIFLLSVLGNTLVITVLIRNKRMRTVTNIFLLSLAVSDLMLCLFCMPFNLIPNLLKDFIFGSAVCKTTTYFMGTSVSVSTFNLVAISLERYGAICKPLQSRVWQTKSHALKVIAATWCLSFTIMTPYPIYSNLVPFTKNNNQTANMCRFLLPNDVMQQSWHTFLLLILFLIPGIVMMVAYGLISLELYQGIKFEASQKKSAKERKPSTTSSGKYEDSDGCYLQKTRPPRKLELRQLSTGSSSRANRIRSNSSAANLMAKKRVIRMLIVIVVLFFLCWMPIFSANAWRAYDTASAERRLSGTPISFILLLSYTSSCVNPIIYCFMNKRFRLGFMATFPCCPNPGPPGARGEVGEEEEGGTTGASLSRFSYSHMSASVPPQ
In short: (§1)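 FLIPR functional assay in CHO cells expressing human CCK1R. Agonism expressed as % of the CCK-8 peptide response. Initial screen at 30 µM, with >30% counted as active. Actives then run as full dose–response. EC50 is the geometric mean of at least 2 independent experiments.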

[2] = target: T2, Cholecystokinin receptor type A (Homo sapiens, UniProt P32238); assay: Agonist activity at human CCK1 receptor assessed as increase in CCK8-induced calcium release incubated in dark for 30 mins followed by light incubation for 30 mins measured by FLIPR assay; assay type: functional; in short: as §1
T2 sequence (P32238 whole entry): T1 sequence (whole entry)

[3] = Intrinsic clearance in human microsomes; assay type: ADME, Microsome
In short: (§2)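 Intrinsic clearance measured in human liver microsomes. The free value is corrected for microsomal binding.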

[4] = target: T2, Cholecystokinin receptor type A; assay: Displacement of [125I]-CCK-8 from human CCK1 receptor expressed in CHO cells after 90 mins by liquid scintillation counting
[5] = Drug excretion in Sprague-Dawley rat bile at 1 mg/kg, iv measured after 24 hrs; assay type: ADME, organism-based; parameters: dose 1 mg/kg, route intravenous; conditions: read-out: Ae
In short: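 Bile-cannulated rats dosed iv at 1 mg/kg. Bile collected over 24 h and % of dose excreted into bile determined.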

Liver = assay: Clearance in rat liver; assay type: ADME, organism-based; conditions: in vivo
[6] = Ratio free drug level in gut to portal system of Sprague-Dawley rat at 10 mg/kg, po administered as single dose measured after 4 hrs; assay type: ADME, organism-based; parameters: dose 10 mg/kg, route oral
In short: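 Single oral dose to rats. Gut and portal drug exposures were measured at 2 h and 4 h post-dose and corrected for non-specific binding to give free concentrations. The free gut to free portal ratio was then calculated at each time point.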

[7] = Free intrinsic clearance in human microsomes; assay type: ADME, Microsome; in short: as §2
[8] = Bioavailability in rat portal system; assay type: ADME, organism-based
[9] = Lipophilicity, log D of the compound at pH 7.4; assay type: physicochemical; conditions: buffer
[10] = Tmax in Sprague-Dawley rat at 6 mg/kg, po; assay type: ADME, organism-based; parameters: dose 6 mg/kg, route oral; conditions: in vivo
In short: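 Male Sprague–Dawley rats dosed iv or po. Oral doses given in SDD formulation. Plasma PK parameters reported as mean of n = 3 rats.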

Plasma = assay: Plasma clearance in Sprague-Dawley rat at 3 mg/kg, iv; assay type: ADME, organism-based; parameters: dose 3 mg/kg, route intravenous; conditions: in vivo
Mus musculus [11] = assay: Antiobesity in C57Bl/6J mouse assessed as reduction in gall bladder weight at 0.6 mg/kg, po measured after 1 hr relative to control; assay type: functional; parameters: scale not given: the % may be the effect or the level left
Mus musculus [12] = assay: Antiobesity in C57Bl/6J mouse assessed as reduction in gall bladder weight at 2 mg/kg, po measured after 24 hr relative to control; assay type: functional; parameters: scale not given: the % may be the effect or the level left
[13] = Solubility of the compound in phosphate buffer; assay type: physicochemical

Compound | Efficacy [1] | EC50 [2] | clearance [3] | IC50 [4] | further results
O=C1C(Cc2c[nH]c3ccccc23)c2nnc(-c3ccccc3)n2-c2ccccc2N1CC(=O)N1CCCC1Cc1ccccn1 (mixture of isomers) | 86% | 560 nM | 212 µL/min/mg | 373 nM | 
CC(C)N(Cc1ccccc1)C(=O)CN1C(=O)[C@@H](Cc2c[nH]c3ccccc23)c2nnc(-c3ccccc3)n2-c2ccccc21 [CE-326597] | 95% |  | 199 µL/min/mg |  | dose excreted at 24 h [5]: 0.04%; CLH (Liver): 47 mL/min/kg; Kp uu at 4 h [6]: 65; CL free [7]: 597 µL/min/mg; bioavailability [8]: 9%; logD [9]: 4.9; Tmax [10]: 1.33 h; clearance (Plasma): 41.7 mL/min/kg; Activity (Mus musculus [11]): 91%; Activity (Mus musculus [12]): 27.5%; solubility [13]: Insoluble
CCC1CCCCN1C(=O)CN1C(=O)C(Cc2c[nH]c3ccccc23)c2nnc(-c3ccccc3)n2-c2ccccc21 (mixture of isomers) | 78% | 400 nM | > 300 µL/min/mg | 36.9 nM | 
CC(C)C1CCCCN1C(=O)CN1C(=O)C(Cc2c[nH]c3ccccc23)c2nnc(-c3ccccc3)n2-c2ccccc21 (mixture of isomers) | 95% | 494 nM | 220 µL/min/mg | 80.1 nM | 

Now from value to compound, other results behind:

Efficacy [1] | EC50 [2] | clearance [3] | IC50 [4] | Compound | further results
87% | 1670 nM |  | 248 nM | O=C1C(Cc2c[nH]c3ccccc23)c2nnc(-c3ccccc3)n2-c2ccccc2N1CC(=O)N1CCCCC1c1ccccc1 (mixture of isomers) | 
78% | 84.2 nM | 146 µL/min/mg | 44.7 nM | O=C1C(Cc2c[nH]c3ccccc23)c2nnc(-c3ccccc3)n2-c2ccccc2N1CC(=O)N1CCCCC1Cc1ccccc1 (mixture of isomers) | 
97% | 52.5 nM | > 300 µL/min/mg | 49.3 nM | COCCC1CCCCN1C(=O)CN1C(=O)C(Cc2c[nH]c3ccccc23)c2nnc(-c3ccccc3)n2-c2ccccc21 (mixture of isomers) | 
89% | 421 nM | 111 µL/min/mg | 340 nM | O=C1C(Cc2c[nH]c3ccccc23)c2nnc(-c3ccccc3)n2-c2ccccc2N1CC(=O)N1CCCCC1Cc1ccncc1 (mixture of isomers) | 
